Consider 27 compounds from ChEMBL document CHEMBL1126084, “2-Acetylpyridine thiocarbonohydrazones. Potent inactivators of herpes simplex virus ribonucleotide reductase” (J Med Chem, 1992).

SMILES strings stand for the structures.

Assay [1] has as its target T1, Ribonucleoside-diphosphate reductase RR1 (Homo sapiens) (UniProt P23921+Q7LG56+P31350). Nature of the assay: Inactivation of human ribonucleotide reductase at rate constant K inact. Type of assay: protein-complex assay. In a few lines:
(§1)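 The ATP contributed about 3 μM iron, keeping inhibitors iron-complexed. Reactions ran ±5 μM inhibitor unless otherwise indicated. kinact (per hour, net over the control) and v0 came from iterative nonlinear least-squares fits of decelerating time courses.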

For assay [2], the target named is T1, Ribonucleoside-diphosphate reductase RR1 (Homo sapiens). Nature of the assay: Inhibitory index against human ribonucleotide reductase. It is filed as protein-complex assay. In short, it runs like this: (§2)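 Index per eq 1 combines kinact and percent inhibition of initial velocity from reductase reactions ±5 μM inhibitor (unless otherwise indicated). 0.99 is subtracted from the calculated ratio, so a non-inhibiting, non-inactivating compound scores zero. HSV-1 and human enzymes were assayed under their respective conditions.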

Assay [3] has as its system Human alphaherpesvirus 1. The assay can be described thus: Inhibition of HSV-1 ribonucleotide reductase. Conditions: concentration not given here. Also noted: concentration or dose not given beside the values. In a few lines: (§3)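 Partially purified HSV-1 ribonucleotide reductase, assayed by reduction of purified [14C]CDP in 200 mM Hepes Na+ pH 7.7, 10 mM dithiothreitol, 2 μM CDP (500 Ci/mol, 3–4 × Km), with and without 5 μM inhibitor unless otherwise indicated. First-order kinact (per hour) and v0 of decelerating product time courses come from iterative nonlinear least squares. kinact is the net increase over the uninhibited control, and % inhibition refers to v0.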

Assay [4] has as its target T1, Ribonucleoside-diphosphate reductase RR1 (Homo sapiens). Nature of the assay: Apparent enzyme activity measured as the ratio of HSV-1 and human enzyme inhibition induces. Type of assay: functional. The note with it: Human alphaherpesvirus 1. In short, it runs like this:
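Apparent selectivity is the ratio of HSV-1 to human inhibition indices, each from eq 1 at 5 μM inhibitor or at the indicated concentration for each enzyme.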

Assay [5] deals with Human alphaherpesvirus 1. Nature of the assay: Inactivation of HSV-1 ribonucleotide reductase at rate constant K inact. In short, it runs like this:
as §3

Assay [6] concerns the target T1, Ribonucleoside-diphosphate reductase RR1 (Homo sapiens). The assay can be described thus: Inhibition of human ribonucleotide reductase. Type of assay: protein-complex assay. Also noted: concentration or dose not given beside the values. The note with it: concentration not given here. In short, it runs like this:
as §1

For assay [7], the system named is Human alphaherpesvirus 1. The assay can be described thus: Inhibitory index against HSV-1 ribonucleotide reductase. In a few lines: as §2

`COc1c(Cl)cccc1/N=C(\S)N/N=C(\S)N/N=C(\C)c1ccccn1`: the maximal inactivation rate constant (kinact) in assay [1] amounted to 0 h⁻¹; in assay [5], 25 h⁻¹. Moreover, the figures for the Inhibitory index in assay [2] and in assay [7] were 1 and 25, respectively. For the same compound, the inhibition in assay [3] was 0%; in assay [6], 50%. Further, the Apparent selectivity (HSV-1/human inhibition index ratio) in assay [4] came out at 26.

As to `C/N=C(\S)N/N=C(\S)N/N=C(\C)c1ccccn1`, the kinact in assay [1] stood at 0.1 h⁻¹; in assay [5], 4 h⁻¹. Also, the Inhibitory index in assay [2] came to 0.35; in assay [7], 5. Moreover, the inhibition was determined as 17% in assay [3] and 19% in assay [6]. In addition, the Apparent selectivity (HSV-1/human inhibition index ratio) in assay [4] was 14.

With `COc1ccccc1/N=C(\S)N/N=C(\S)N/N=C(\C)c1ccccn1`, the kinact was found to be 2.1 h⁻¹ in assay [1] and 23 h⁻¹ in assay [5]. Besides, the Inhibitory index in assay [2] turned out to be 4.5; in assay [7] it was 23. Further, the inhibition in assay [3] was 0%; in assay [6] it was 44%. In assay [4], the Apparent selectivity (HSV-1/human inhibition index ratio) is 5.1.

As for `C/C(=N\N=C(/S)N/N=C(\S)Nc1ccc(Br)cc1)c1ccccn1`, the maximal inactivation rate constant (kinact) turned out to be 2 h⁻¹ in assay [1] and 44 h⁻¹ in assay [5]. Besides, the results for the Inhibitory index in assay [2] and in assay [7] were 3.2 and 57, respectively. Besides, the inhibition came to 23% in assay [3] and 29% in assay [6]. Also, the Apparent selectivity (HSV-1/human inhibition index ratio) in assay [4] worked out at 18.

On to `C/C(=N\N=C(/S)N/N=C(\S)Nc1ccccc1C(F)(F)F)c1ccccn1`, for which the values for the kinact in assay [1] and in assay [5] were 3 h⁻¹ and 10 h⁻¹, respectively. The Inhibitory index is 5.9 in assay [2] and 11 in assay [7]. The inhibition in assay [3] turned out to be 6%; in assay [6] it was 43%. In addition, the Apparent selectivity (HSV-1/human inhibition index ratio) in assay [4] was 1.8.

Regarding `C/C(=N\NC(=O)NNC(=O)Nc1ccccc1Cl)c1ccccn1`, the inhibition in assay [3] amounted to 0%. Moreover, in assay [5], the kinact was determined as 0 h⁻¹. In assay [7], the Inhibitory index was 0.

On to `C/C(=N\N=C(/S)N/N=C(\S)NC1CCCC1)c1ccccn1`, for which the inactivation rate constant (kinact) in assay [1] was determined as 3 h⁻¹; in assay [5], 12 h⁻¹. Besides, the Inhibitory index was determined as 9.8 in assay [2] and 13 in assay [7]. The inhibition was determined as 7% in assay [3] and 64% in assay [6]. For the same compound, the Apparent selectivity (HSV-1/human inhibition index ratio) in assay [4] amounted to 1.3.

For the compound `C/C(=N\N=C(/S)N/N=C(\S)Nc1ccc(C(C)(C)C)cc1)c1ccccn1`, the inhibition in assay [3] stood at 10%. The kinact in assay [5] stood at 16 h⁻¹.

For `C/C(=N\N=C(/S)N/N=C(\S)Nc1cccc(Br)c1)c1ccccn1`, the results for the maximal inactivation rate constant (kinact) in assay [1] and in assay [5] were 2 h⁻¹ and 40 h⁻¹, respectively. The Inhibitory index amounted to 2.8 in assay [2] and 47 in assay [7]. Moreover, the inhibition in assay [3] was determined as 15%; in assay [6], 21%. Moreover, the Apparent selectivity (HSV-1/human inhibition index ratio) in assay [4] turned out to be 17.

With `C/C(=N\N=C(/S)N/N=C(\S)Nc1ccc(Cl)cc1C)c1ccccn1`, the kinact in assay [1] worked out at 1 h⁻¹; in assay [5], 29 h⁻¹. The Inhibitory index worked out at 3.4 in assay [2] and 42 in assay [7]. In addition, the inhibition in assay [3] came to 31%; in assay [6], 55%. Moreover, the Apparent selectivity (HSV-1/human inhibition index ratio) in assay [4] worked out at 12.

Consider `CC(C)C/C(=N\N=C(/S)N/N=C(\S)Nc1ccccc1Cl)c1ccccn1`, for which the values for the kinact in assay [1] and in assay [5] were 0 h⁻¹ and 14 h⁻¹, respectively. Moreover, the Inhibitory index in assay [2] is 0.33; in assay [7] it was 23. In addition, the inhibition in assay [3] stood at 38%; in assay [6], 25%. Also, the Apparent selectivity (HSV-1/human inhibition index ratio) in assay [4] was 70.

For the compound `COc1ccc(N/C(S)=N/N=C(\S)N/N=C(\C)c2ccccn2)cc1`, the maximal inactivation rate constant (kinact) stood at 0 h⁻¹ in assay [1] and 16 h⁻¹ in assay [5]. Besides, the Inhibitory index in assay [2] is 1.1; in assay [7], 29. The inhibition came to 45% in assay [3] and 52% in assay [6]. For the same compound, in assay [4], the Apparent selectivity (HSV-1/human inhibition index ratio) amounted to 28.

For the compound `C/C(=N\NC(=O)N/N=C(\S)Nc1ccccc1Cl)c1ccccn1`, the inhibition in assay [3] was found to be 30%. Moreover, in assay [5], the kinact worked out at 5 h⁻¹. The compound further showed an Inhibitory index in assay [7] of 7.5.

For `C/C(=N\N=C(/S)N/N=C(\S)Nc1ccc(Cl)c([N+](=O)[O-])c1)c1ccccn1`, the kinact in assay [1] amounted to 0 h⁻¹; in assay [5], 45 h⁻¹. Also, the results for the Inhibitory index in assay [2] and in assay [7] were 0.24 and 48, respectively. In addition, the results for the inhibition in assay [3] and in assay [6] were 7% and 20%, respectively. The Apparent selectivity (HSV-1/human inhibition index ratio) in assay [4] amounted to 200.

Take `C/C(=N\N=C(/S)N/N=C(\S)Nc1ccccn1)c1ccccn1`: the kinact in assay [1] stood at 0 h⁻¹; in assay [5] it was 28 h⁻¹. The Inhibitory index in assay [2] stood at 2; in assay [7], 65. In addition, the inhibition came to 57% in assay [3] and 67% in assay [6]. Also, the Apparent selectivity (HSV-1/human inhibition index ratio) in assay [4] was 33.

`C/C(=N\N=C(/S)N/N=C(\S)Nc1ccc(C#N)cc1)c1ccccn1`: the values for the kinact in assay [1] and in assay [5] were 0 h⁻¹ and 29 h⁻¹, respectively. Moreover, the Inhibitory index in assay [2] turned out to be 1.7; in assay [7], 29. For the same compound, the inhibition in assay [3] was 0%; in assay [6] it was 64%. Further, the Apparent selectivity (HSV-1/human inhibition index ratio) in assay [4] turned out to be 17.

`C/C(=N\N=C(/S)N/N=C(\S)Nc1cccc(Cl)c1)c1ccccn1`: the kinact was 0 h⁻¹ in assay [1] and 36 h⁻¹ in assay [5]. The values for the Inhibitory index in assay [2] and in assay [7] were 0.9 and 72, respectively. The inhibition in assay [3] turned out to be 50%; in assay [6] it was 48%. In addition, the Apparent selectivity (HSV-1/human inhibition index ratio) in assay [4] was 80.

As to `C/C(=N\N=C(/S)N/N=C(\S)Nc1ccccc1I)c1ccccn1`, the values for the maximal inactivation rate constant (kinact) in assay [1] and in assay [5] were 4 h⁻¹ and 29 h⁻¹, respectively. In addition, the Inhibitory index in assay [2] was found to be 5.4; in assay [7], 35. The inhibition in assay [3] stood at 18%; in assay [6], 23%. Further, the Apparent selectivity (HSV-1/human inhibition index ratio) in assay [4] was 6.5.

The compound `C/C(=N\Nc1nnc(Nc2ccccc2Cl)s1)c1ccccn1` gave an inhibition in assay [3] of 53%. Moreover, the kinact in assay [5] is 15 h⁻¹. The compound further came in with an Inhibitory index in assay [7] of 32.

On to `S=C(N/N=C/c1ccccn1)NNC(=S)Nc1ccccc1Cl`, for which the maximal inactivation rate constant (kinact) in assay [1] was found to be 0 h⁻¹; in assay [5], 12 h⁻¹. Besides, the Inhibitory index in assay [2] is 0.8; in assay [7] it was 25. Besides, the values for the inhibition in assay [3] and in assay [6] were 51% and 45%, respectively. The Apparent selectivity (HSV-1/human inhibition index ratio) in assay [4] was 31.

`C/C(=N\N=C(/S)N/N=C(\S)Nc1cccc(C#N)c1)c1ccccn1`: the values for the inactivation rate constant (kinact) in assay [1] and in assay [5] were 0.6 h⁻¹ and 32 h⁻¹, respectively. Moreover, the Inhibitory index worked out at 6.6 in assay [2] and 32 in assay [7]. Besides, the inhibition in assay [3] was determined as 0%; in assay [6], 80%. Moreover, the Apparent selectivity (HSV-1/human inhibition index ratio) in assay [4] amounted to 4.8.

On to `C/C(=N\N=C(/S)N/N=C(\S)Nc1ccc(C)cc1)c1ccccn1`, for which the results for the kinact in assay [1] and in assay [5] were 2 h⁻¹ and 16 h⁻¹, respectively. In addition, the Inhibitory index was determined as 7 in assay [2] and 21 in assay [7]. In addition, the inhibition in assay [3] stood at 25%; in assay [6], 64%. For the same compound, in assay [4], the Apparent selectivity (HSV-1/human inhibition index ratio) worked out at 3.

As for `C/C(=N\N=C(/S)N/N=C(\S)Nc1ccccc1Br)c1ccccn1`, the kinact in assay [1] is 0 h⁻¹; in assay [5], 21 h⁻¹. Further, the values for the Inhibitory index in assay [2] and in assay [7] were 0.16 and 34, respectively. Moreover, the figures for the inhibition in assay [3] and in assay [6] were 38% and 14%, respectively. For the same compound, the Apparent selectivity (HSV-1/human inhibition index ratio) in assay [4] is 210.

With `O=C(NNC(=S)N/N=C/c1ccccn1)Nc1ccccc1Cl`, the values for the kinact in assay [1] and in assay [5] were 0 h⁻¹ and 23 h⁻¹, respectively. Also, the Inhibitory index in assay [2] amounted to 1.9; in assay [7], 27. Also, the figures for the inhibition in assay [3] and in assay [6] were 14% and 66%, respectively. Also, the Apparent selectivity (HSV-1/human inhibition index ratio) in assay [4] was 14.

For the compound `C/C(=N\N=C(/S)N/N=C(\S)Nc1cc(Cl)c(Cl)cc1Cl)c1ccccn1`, the kinact in assay [1] was found to be 0 h⁻¹; in assay [5] it was 16 h⁻¹. Further, the Inhibitory index in assay [2] was found to be 0.03; in assay [7] it was 21. Also, the inhibition in assay [3] is 22%; in assay [6], 3%. The Apparent selectivity (HSV-1/human inhibition index ratio) in assay [4] came to 680.

Regarding `C/C(=N\N=C(/S)N/N=C(\S)Nc1ccc([N+](=O)[O-])cc1)c1ccccn1`, the figures for the maximal inactivation rate constant (kinact) in assay [1] and in assay [5] were 1.3 h⁻¹ and 33 h⁻¹, respectively. For the same compound, the Inhibitory index in assay [2] is 4.2; in assay [7] it was 38. The inhibition in assay [3] was 14%; in assay [6], 56%. In assay [4], the Apparent selectivity (HSV-1/human inhibition index ratio) was 9.1.

Compound `C/C(=N\N=C(/S)N/N=C(\S)Nc1ccccc1Cl)c1cccc[n+]1[O-]` yielded an inhibition in assay [3] of 11%. Further, the kinact in assay [5] came to 1 h⁻¹. Further, the Inhibitory index in assay [7] was 1.2.

A word on the kinact: it is the rate constant of inactivation at saturating inhibitor. As a reminder, the inhibition is the drop in the measured response relative to a control, in per cent.
